In ChEMBL document CHEMBL1806375, “Synthesis, molecular modeling and bio-evaluation of cycloalkyl fused 2-aminopyrimidines as antitubercular and antidiabetic agents” (Bioorg Med Chem Lett, 2011):
In brackets after ≈: the same amount, converted by molar mass.

Tests used:
[1] = tested on: Mycobacterium tuberculosis; assay: Antimycobacterial activity against Mycobacterium tuberculosis H37Rv after 30 days by agar microdilution method; assay type: functional
Procedure, shortened: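 Virulent M. tuberculosis H37Rv strain tested by agar microdilution. Isoniazid and ethambutol served as reference drugs. Read-out is the MIC.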

[2] = species on record: Rattus norvegicus; assay: Inhibition of albino rat intestine alpha-glucosidase using p-nitrophenyl-alpha-D-glucopyranoside as substrate at 100 uM
[3] = target: T1, Glycogen phosphorylase, liver form (Rattus norvegicus) (UniProt P09811); assay: Inhibition of Wistar rat liver glycogen phosphorylase at 100 uM after 30 mins
T1 sequence (whole entry): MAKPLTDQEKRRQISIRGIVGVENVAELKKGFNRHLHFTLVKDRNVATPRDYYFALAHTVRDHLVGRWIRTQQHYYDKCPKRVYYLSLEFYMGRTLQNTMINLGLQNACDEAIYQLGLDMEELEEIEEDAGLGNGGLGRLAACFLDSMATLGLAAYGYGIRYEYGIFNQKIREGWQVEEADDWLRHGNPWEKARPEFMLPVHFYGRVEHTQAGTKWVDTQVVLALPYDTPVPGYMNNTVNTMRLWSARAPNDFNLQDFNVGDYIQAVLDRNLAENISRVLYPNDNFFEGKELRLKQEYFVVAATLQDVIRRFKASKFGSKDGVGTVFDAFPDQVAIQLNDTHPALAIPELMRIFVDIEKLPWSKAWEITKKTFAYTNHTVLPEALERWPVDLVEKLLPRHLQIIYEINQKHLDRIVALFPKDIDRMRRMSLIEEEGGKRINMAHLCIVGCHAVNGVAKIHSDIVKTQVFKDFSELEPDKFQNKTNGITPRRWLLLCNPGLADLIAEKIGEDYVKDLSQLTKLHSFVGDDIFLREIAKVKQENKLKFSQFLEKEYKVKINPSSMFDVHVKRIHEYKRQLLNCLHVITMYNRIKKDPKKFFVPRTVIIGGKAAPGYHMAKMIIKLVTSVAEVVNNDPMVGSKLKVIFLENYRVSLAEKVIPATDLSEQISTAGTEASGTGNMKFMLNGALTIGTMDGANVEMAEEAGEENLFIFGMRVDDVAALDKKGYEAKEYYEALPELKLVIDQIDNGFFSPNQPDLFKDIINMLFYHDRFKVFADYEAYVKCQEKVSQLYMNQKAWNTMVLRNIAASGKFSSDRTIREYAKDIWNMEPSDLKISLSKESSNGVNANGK

[4] = tested on: Mycobacterium tuberculosis; assay: Antimycobacterial activity against Mycobacterium tuberculosis H37Rv infected in mouse bone marrow macrophages assessed as intracellular growth inhibition after 4 days; assay type: functional
[5] = Cytotoxicity against mouse bone marrow macrophages at 10 times MIC after 48 hrs by MTS assay; assay type: cell-based; settings: macrophage
[6] = tested on: Vero; assay: Cytotoxicity against african green monkey Vero cells at 10 times MIC of Mycobacterium tuberculosis H37Rv after 24 hrs by MTS assay; assay type: cell-based; settings: chlorocebus sabaeus
[7] = tested on: Mycobacterium tuberculosis; assay: Antimycobacterial activity against Mycobacterium tuberculosis H37Rv infected in mouse bone marrow macrophages assessed as intracellular growth inhibition at 3.12 ug/ml after 4 days; assay type: functional; settings: 96 h, read-out: GI

Row | Structure (SMILES) | MIC [1] [µg/mL] | inhibition [2] [%] | other results
1 | Nc1nc2c(c(-c3cccc4ccccc34)n1)CCCC/C2=C\c1cccc2ccccc12 | > 12.5 | – | –
2 | COc1ccc(/C=C2\CCCc3c2nc(N)nc3-c2ccc(OC)c(OC)c2)cc1OC | > 12.5 | – | –
3 | Nc1nc2c(c(-c3ccccc3)n1)CCCC/C2=C\c1ccccc1 | > 12.5 | -0.07 | –
4 | Nc1nc2c(c(-c3cccc4ccccc34)n1)CCC/C2=C\c1cccc2ccccc12 | 12.5 (≈ 30.2 µM) | 13.7 | inhibition [3]: 11.3%
5 | COc1ccc(/C=C2\CCCCc3c2nc(N)nc3-c2ccc(OC)cc2)cc1 | > 12.5 | – | –
6 | Nc1nc2c(c(-c3ccc(Cl)cc3)n1)CCC/C2=C\c1ccc(Cl)cc1 | > 12.5 | – | –
7 | Nc1nc2c(c(-c3ccccc3)n1)CCC/C2=C\c1ccccc1 | 6.25 (≈ 19.9 µM) | – | inhibition [3]: -6.1%
8 | COc1cc(/C=C2\CCCc3c2nc(N)nc3-c2cc(OC)c(OC)c(OC)c2)cc(OC)c1OC | > 12.5 | – | –
9 | Nc1nc2c(c(-c3ccc4ccccc4c3)n1)CCC/C2=C\c1ccc2ccccc2c1 | 6.25 (≈ 15.1 µM) | -6 | inhibition [3]: -5%
10 | Nc1nc(Cc2ccco2)c2c(n1)/C(=C/Cc1ccco1)CCC2 | > 12.5 | – | –
11 | Nc1nc2c(c(-c3ccc(F)cc3)n1)CCC/C2=C\c1ccc(F)cc1 | 12.5 (≈ 35.8 µM) | – | –
12 | Nc1nc(Cc2ccco2)c2c(n1)/C(=C/Cc1ccco1)CCCC2 | > 12.5 | -4.87 | inhibition [3]: 34.3%
13 | NNC(=O)c1ccncc1 [ISONIAZID] | 0.75 (≈ 5.47 µM) | – | growth inhibition (GI) [4]: >=99%
14 | Nc1nc2c(c(-c3ccc(Cl)cc3)n1)CCCC/C2=C\c1ccc(Cl)cc1 | > 12.5 | 11.4 | –
15 | COc1ccc(/C=C2\CCCCc3c2nc(N)nc3-c2ccc(OC)c(OC)c2)cc1OC | 6.25 (≈ 14 µM) | -6.4 | –
16 | Nc1nc2c(c(-c3ccc(OCc4ccccc4)cc3)n1)CCC/C2=C\c1ccc(OCc2ccccc2)cc1 | > 12.5 | – | inhibition [3]: -0.87%
17 | CC[C@@H](CO)NCCN[C@@H](CC)CO [ETHAMBUTOL] | 3.25 (≈ 15.9 µM) | – | –
18 | Nc1nc2c(c(-c3ccc(Br)cc3)n1)CCC/C2=C\c1ccc(Br)cc1 | 12.5 (≈ 26.5 µM) | – | –
19 | Nc1nc2c(c(-c3ccc4ccccc4c3)n1)CCCC/C2=C\c1ccc2ccccc2c1 | 3.12 (≈ 7.3 µM) | – | Activity [5]: Non-toxic; Activity [6]: Non-toxic; inhibition of growth at 3.12 µg/mL [7]: 58%
20 | Nc1nc2c(c(-c3ccc(Br)cc3)n1)CCCC/C2=C\c1ccc(Br)cc1 | > 12.5 | -5.86 | –
21 | COc1cc(/C=C2\CCCCc3c2nc(N)nc3-c2cc(OC)c(OC)c(OC)c2)cc(OC)c1OC | > 12.5 | – | –
22 | COc1ccc(/C=C2\CCCc3c2nc(N)nc3-c2ccc(OC)cc2)cc1 | > 12.5 | – | inhibition [3]: -10%
